Measured values published in ChEMBL document CHEMBL3856209, “Novel pyrazolopyridine derivatives as potential angiogenesis inhibitors: Synthesis, biological evaluation and transcriptome-based mechanistic analysis” (Eur J Med Chem, 2016).
Calls of active or inactive are those of the source. The calls are words filed in the database; no cut-off is given here.

Tests used:
[1] = target: Vascular endothelial growth factor receptor 2 (Homo sapiens) (UniProt P35968); assay: Inhibition of VEGF-165-induced VEGFR2 autophosphorylation in serum-starved HUVEC assessed as decrease in AKT phosphorylation at 2 uM preincubated for 2 hrs followed by VEGF-165 induction measured after 5 mins by Western blot analysis; assay type: cell-based
Summary of the method: (§1)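 Serum-starved HUVEC were given 2 µM compound or vehicle for 2 h, then VEGF-165 (50 ng/mL) or PBS for 5 min. Lysates with equal protein were run on SDS-PAGE and immunoblotted for phospho-VEGFR2 (Tyr951, 996, 1056, 1175), p-AKT Ser473, p-ERK1/2 and the total proteins. Detection was by ECL with densitometry. Phospho signals were normalized to total protein, n = 3.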

HUVEC (Homo sapiens) [2] = assay: Antiproliferative activity against human HUVEC cells assessed as decrease in VEGF-165-induced cell growth at 0.5 to 2 uM after 24 to 48 hrs by MTT assay
HUVEC [3] = assay: Inhibition of VEGF-165-induced HUVEC chemotactic migration at 0.2 to 2 uM after 6 hrs by transwell assay; assay type: functional, cell-based; conditions: Homo sapiens
Summary of the method: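 Serum-starved HUVEC were pre-treated overnight with compound or vehicle in 5% FBS medium. Cells were then seeded at 6×10^4 per upper Transwell chamber (8 µm pores) and migrated for 6 h toward VEGF-165 (50 ng/mL) or starvation medium. Migrated cells were ethanol-fixed, stained with H&E and counted in five fields per well. Results are % of control from at least two independent experiments.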

HUVEC [4] = assay: Antimigratory activity in HUVEC at 0.2 to 2 uM after 6 hrs in presence of 5% fetal bovine serum by transwell assay; assay type: functional, cell-based; conditions: Homo sapiens
Summary of the method: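 Serum-starved confluent HUVEC pre-treated overnight with compound or vehicle in 5% FBS medium. Then placed in the upper chamber of 8 µm-pore Transwells (6×10^4 cells/well) and allowed to migrate 6 h toward 5% FBS or starvation medium. Migrated cells fixed, H&E stained, and counted in five fields/well; expressed as % of control; replicates from two independent experiments.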

HUVEC (Homo sapiens) [5] = assay: Antiproliferative activity against human HUVEC cells assessed as decrease in VEGF-165-induced cell growth at 0.5 to 2 uM after 24 to 48 hrs by CyQUANT cell proliferation assay
[6] = target: Vascular endothelial growth factor receptor 2 (Homo sapiens) (UniProt P35968); assay: Inhibition of VEGF-165-induced VEGFR2 autophosphorylation at Tyr1175 in serum-starved HUVEC at 2 uM preincubated for 2 hrs followed by VEGF-165 induction measured after 5 mins by Western blot analysis; assay type: cell-based; summary of the method: as §1
HUVEC [7] = assay: Inhibition of total protein tyrosine kinase activity in serum-starved HUVEC at 1 to 4 uM after 2 hrs; assay type: cell-based; conditions: Homo sapiens
Mus musculus [8] = assay: Toxicity in C57BL/6 mouse allografted with mouse LLC cells at 0.05 to 0.2 mg/kg, ip administered thrice a week for 2 weeks starting 24 hrs before tumor implantation by clinical test; assay type: organism-based; conditions: in vivo
Summary of the method: (§2)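 Male C57BL/6 mice, 6–8 weeks old, in groups of 5–6, received 5×10^5 LLC cells sc in the right flank. Compound (0.05–0.2 mg/kg) or DMSO vehicle was given ip thrice weekly for 2 weeks, starting 24 h before implantation. Mice were weighed and examined clinically every other day. At end-point, kidney, lung, spleen, liver and heart sections were H&E-stained and examined microscopically.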

[9] = target: Vascular endothelial growth factor receptor 2 (Homo sapiens) (UniProt P35968); assay: Inhibition of VEGF-165-induced VEGFR2 autophosphorylation in serum-starved HUVEC assessed as decrease in ERK1/2 phosphorylation at 2 uM preincubated for 2 hrs followed by VEGF-165 induction measured after 5 mins by Western blot analysis; assay type: cell-based; summary of the method: as §1
Lewis lung carcinoma = assay: Antiangiogenic activity in mouse LLC cells allografted in C57BL/6 mouse assessed as decrease of microvessel density in tumor at 0.2 mg/kg, ip administered thrice a week for 2 weeks starting 24 hrs before tumor implantation measured post last dose by IHC analysis; assay type: functional, organism-based
Summary of the method: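 Male 6–8 week C57BL/6 mice (groups of 5–6) inoculated sc in the right flank with 5×10^5 LLC cells. Compound (0.2 mg/kg) or DMSO vehicle given ip thrice weekly for 2 weeks, starting 24 h before implantation. Tumors measured by caliper every other day. At end-point, anti-CD31 IHC (1:100) of tumor sections, with immunoreactive cells counted in six high-power fields.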

Mus musculus [10] = assay: Toxicity in C57BL/6 mouse allografted with mouse LLC cells assessed as effect on vital organs at 0.05 to 0.2 mg/kg, ip administered thrice a week for 2 weeks starting 24 hrs before tumor implantation by haematoxylin-eosin staining-based microscopic analysis; assay type: organism-based; conditions: in vivo; summary of the method: as §2
HUVEC [11] = assay: Antiangiogenic activity in HUVEC assessed as inhibition of VEGF-165-induced tube formation at 0.2 to 2 uM after 24 hrs by matrigel assay; assay type: functional, cell-based; conditions: Homo sapiens
Summary of the method: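 HUVEC seeded at 2×10^4 cells/well on growth factor-reduced Matrigel after pre-starvation, then given compound or vehicle (up to 0.1% v/v DMSO), with or without VEGF-165, for 24 h. Fixed in ice-cold ethanol and stained with haematoxylin-eosin. Tube-like structures counted in at least 5 fields/well and expressed as % of vehicle control; replicates from two independent experiments.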

EA.hy 926 = assay: Antiproliferative activity against human EAhy926 cells assessed as decrease in cell viability at 0.2 to 2 uM after 24 to 48 hrs in presence of 2.5% fetal bovine serum by MTT assay; assay type: functional, cell-based
Summary of the method: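 EA.hy926 seeded at 4×10^3/well, adhered 24 h, and starved 4 h in 0.25% BSA medium. Then treated with compound or 0.1% v/v DMSO in medium with 2.5% FBS for 48 h. MTT 0.5 mg/mL for 4 h, A595 with 630 nm correction, cell number from a standard curve. Expressed as % of DMSO control; replicates from two independent experiments.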

[12] = Antiproliferative activity against human EAhy926 cells assessed as decrease in cell viability after 24 to 48 hrs in presence of 2.5% fetal bovine serum by MTT assay; assay type: functional, cell-based; conditions: EA.hy 926
Summary of the method: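 EA.hy926 in DMEM with 2.5% FBS exposed 48 h to serial 1:2 compound dilutions spanning 0.125–50 μM. Viable cells measured by MTT (0.5 mg/mL, 4 h, A595/630 nm). IC50 (mean ± SEM) fitted by non-linear regression from eight or more points.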

Vascular endothelial growth factor receptor 2 (Homo sapiens), sequence (P35968 whole entry): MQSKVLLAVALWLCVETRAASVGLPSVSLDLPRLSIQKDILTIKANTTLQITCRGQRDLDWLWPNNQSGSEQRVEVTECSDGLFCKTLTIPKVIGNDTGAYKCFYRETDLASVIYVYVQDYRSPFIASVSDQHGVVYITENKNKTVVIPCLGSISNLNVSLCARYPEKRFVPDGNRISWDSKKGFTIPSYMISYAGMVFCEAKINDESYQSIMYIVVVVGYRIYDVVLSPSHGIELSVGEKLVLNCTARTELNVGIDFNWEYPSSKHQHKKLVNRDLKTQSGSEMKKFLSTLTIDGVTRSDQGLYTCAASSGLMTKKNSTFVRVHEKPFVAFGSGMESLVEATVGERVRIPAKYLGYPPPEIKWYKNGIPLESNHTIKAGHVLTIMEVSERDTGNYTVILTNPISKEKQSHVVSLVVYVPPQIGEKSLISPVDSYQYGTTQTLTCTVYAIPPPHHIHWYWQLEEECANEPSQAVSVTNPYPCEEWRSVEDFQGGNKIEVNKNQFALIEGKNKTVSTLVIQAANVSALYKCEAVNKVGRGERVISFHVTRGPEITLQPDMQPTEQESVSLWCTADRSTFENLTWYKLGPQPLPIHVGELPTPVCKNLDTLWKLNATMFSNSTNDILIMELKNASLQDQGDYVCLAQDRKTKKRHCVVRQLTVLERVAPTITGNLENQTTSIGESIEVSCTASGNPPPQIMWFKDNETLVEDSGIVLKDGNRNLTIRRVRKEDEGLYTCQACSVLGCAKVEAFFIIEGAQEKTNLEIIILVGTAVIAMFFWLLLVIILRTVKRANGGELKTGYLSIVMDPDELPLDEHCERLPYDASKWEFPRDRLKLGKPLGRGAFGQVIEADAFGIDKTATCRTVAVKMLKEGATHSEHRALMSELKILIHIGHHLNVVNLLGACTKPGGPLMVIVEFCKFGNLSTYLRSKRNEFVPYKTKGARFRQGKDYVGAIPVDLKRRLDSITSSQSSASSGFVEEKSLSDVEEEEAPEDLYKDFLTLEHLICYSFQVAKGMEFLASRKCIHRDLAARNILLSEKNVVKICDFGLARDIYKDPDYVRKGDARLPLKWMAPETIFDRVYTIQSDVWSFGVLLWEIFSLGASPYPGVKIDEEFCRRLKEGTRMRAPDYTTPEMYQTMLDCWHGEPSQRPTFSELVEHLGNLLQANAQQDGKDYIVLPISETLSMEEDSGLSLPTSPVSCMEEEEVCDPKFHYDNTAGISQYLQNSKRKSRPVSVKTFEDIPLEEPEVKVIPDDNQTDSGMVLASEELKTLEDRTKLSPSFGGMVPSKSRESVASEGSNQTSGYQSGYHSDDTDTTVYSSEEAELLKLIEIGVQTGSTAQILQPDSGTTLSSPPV

In the case of COc1ccc(Cn2nc(-c3ccccc3)c3cc(Nc4ccccc4)nc(N4CCNCC4)c32)cc1, the inhibition [1] is reported as “Active”, the Activity (HUVEC (Homo sapiens) [2]) is reported as “Active” and the inhibition (HUVEC [3]) is reported as “Active”. The Activity (HUVEC [4]) was “Active”, the Activity (HUVEC (Homo sapiens) [5]) was “Active” and the inhibition [6] was “Active”. The inhibition (HUVEC [7]) was “Active”, the Activity (Mus musculus [8]) was “Non-Toxic” and the inhibition [9] was “Active”. The Activity (Lewis lung carcinoma) was “Active”, the Activity (Mus musculus [10]) was “Non-Toxic” and the inhibition (HUVEC [11]) was “Active”. For the same molecule, the Activity (EA.hy 926) was “Active” and the IC50 [12] was 14.1 µM.
